ChEMBL document CHEMBL5036319, “Discovery of Novel Benzothiazepinones as Irreversible Covalent Glycogen Synthase Kinase 3β Inhibitors for the Treatment of Acute Promyelocytic Leukemia” (J Med Chem, 2021)
pIC50: −log10 of the molar value. Active and inactive are the calls of the source. The calls are words filed in the database; no cut-off is given here.

Columns and labels:
[1] = target: T1, Glycogen synthase kinase-3 beta (Homo sapiens, UniProt P49841); assay: Inhibition of recombinant human GSK-3beta using GS-2 peptide as substrate incubated for 30 mins in presence of ATP by kinase-glo luminescence assay
Target sequence in this assay (P49841 whole entry): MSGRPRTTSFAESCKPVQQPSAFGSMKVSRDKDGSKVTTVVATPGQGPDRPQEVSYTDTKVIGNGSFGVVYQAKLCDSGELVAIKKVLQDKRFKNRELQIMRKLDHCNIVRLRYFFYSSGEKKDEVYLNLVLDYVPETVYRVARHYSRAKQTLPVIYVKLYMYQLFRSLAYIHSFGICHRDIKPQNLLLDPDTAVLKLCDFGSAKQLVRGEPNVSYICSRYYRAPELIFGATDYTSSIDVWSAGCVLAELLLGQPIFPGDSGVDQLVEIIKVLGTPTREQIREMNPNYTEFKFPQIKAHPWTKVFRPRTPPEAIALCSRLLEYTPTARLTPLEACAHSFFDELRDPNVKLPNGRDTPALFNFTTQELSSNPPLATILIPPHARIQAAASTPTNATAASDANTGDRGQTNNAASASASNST

[2] = target: Glycogen synthase kinase-3 alpha (Homo sapiens) (UniProt P49840); assay: Inhibition of recombinant human GSK-3alpha at 100 uM by mobility shift assay relative to control
Raji = assay: Cytotoxicity against human Raji cells assessed as reduction in cell viability measured after 24 hrs by CCK-8 assay; type: functional, cell-based
Procedure, shortened: (§1)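 Cells were grown in RPMI-1640 or high-glucose DMEM with 10% FBS at 37 °C, 5% CO2, and seeded at 3 × 10^4 cells/well. Exposure was 24 h across serial concentrations (0−1000 μM in the screen). […] Three independent experiments, mean ± SEM.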

MOLT-4 = assay: Cytotoxicity against human MOLT-4 cells assessed as reduction in cell viability measured after 24 hrs by CCK-8 assay; type: functional, cell-based; conditions: MOLT-4, 24 h; procedure, shortened: as §1
HL-60 = assay: Cytotoxicity against human HL-60 cells assessed as reduction in cell viability measured after 24 hrs by CCK-8 assay; type: functional, cell-based; conditions: HL-60, 24 h; procedure, shortened: as §1
NB-4 = assay: Cytotoxicity against human NB-4 cells assessed as reduction in cell viability measured after 24 hrs by CCK-8 assay; type: functional, cell-based; conditions: NB-4, 24 h; procedure, shortened: as §1
[3] = target: Fibroblast growth factor receptor 1 (Homo sapiens) (UniProt P11362); assay: Inhibition of FGFR1 (unknown origin) incubated for 60 mins by ELISA; conditions: dose 100.0 µM
Fibroblast growth factor receptor 1 (Homo sapiens), sequence (P11362 22-822 limits assumed): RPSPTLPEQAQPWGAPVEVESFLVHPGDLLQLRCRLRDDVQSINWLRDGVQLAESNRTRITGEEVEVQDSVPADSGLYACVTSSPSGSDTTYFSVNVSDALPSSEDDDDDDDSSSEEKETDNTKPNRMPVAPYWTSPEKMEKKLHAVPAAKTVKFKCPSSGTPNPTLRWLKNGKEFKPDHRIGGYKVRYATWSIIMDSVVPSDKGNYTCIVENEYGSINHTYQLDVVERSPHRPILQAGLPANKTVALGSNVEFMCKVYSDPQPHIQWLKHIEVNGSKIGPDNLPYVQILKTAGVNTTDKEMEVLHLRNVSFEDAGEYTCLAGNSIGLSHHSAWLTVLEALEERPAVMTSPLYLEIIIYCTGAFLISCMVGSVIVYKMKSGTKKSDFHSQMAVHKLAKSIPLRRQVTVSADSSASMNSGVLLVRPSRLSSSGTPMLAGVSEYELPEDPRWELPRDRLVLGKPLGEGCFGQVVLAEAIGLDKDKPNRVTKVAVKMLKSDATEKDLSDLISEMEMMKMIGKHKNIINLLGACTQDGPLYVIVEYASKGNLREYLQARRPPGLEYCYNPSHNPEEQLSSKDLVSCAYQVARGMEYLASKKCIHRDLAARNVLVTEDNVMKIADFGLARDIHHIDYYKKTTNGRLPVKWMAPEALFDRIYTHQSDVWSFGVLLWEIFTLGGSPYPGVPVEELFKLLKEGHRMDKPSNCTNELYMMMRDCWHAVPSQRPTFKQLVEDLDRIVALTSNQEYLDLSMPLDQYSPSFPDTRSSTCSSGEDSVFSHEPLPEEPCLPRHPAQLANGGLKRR

[4] = target: Platelet-derived growth factor receptor beta (Homo sapiens) (UniProt P09619); assay: Inhibition of PDGFRbeta (unknown origin) at 100 uM incubated for 60 mins by ELISA relative to control
Platelet-derived growth factor receptor beta (Homo sapiens), sequence (P09619 whole entry): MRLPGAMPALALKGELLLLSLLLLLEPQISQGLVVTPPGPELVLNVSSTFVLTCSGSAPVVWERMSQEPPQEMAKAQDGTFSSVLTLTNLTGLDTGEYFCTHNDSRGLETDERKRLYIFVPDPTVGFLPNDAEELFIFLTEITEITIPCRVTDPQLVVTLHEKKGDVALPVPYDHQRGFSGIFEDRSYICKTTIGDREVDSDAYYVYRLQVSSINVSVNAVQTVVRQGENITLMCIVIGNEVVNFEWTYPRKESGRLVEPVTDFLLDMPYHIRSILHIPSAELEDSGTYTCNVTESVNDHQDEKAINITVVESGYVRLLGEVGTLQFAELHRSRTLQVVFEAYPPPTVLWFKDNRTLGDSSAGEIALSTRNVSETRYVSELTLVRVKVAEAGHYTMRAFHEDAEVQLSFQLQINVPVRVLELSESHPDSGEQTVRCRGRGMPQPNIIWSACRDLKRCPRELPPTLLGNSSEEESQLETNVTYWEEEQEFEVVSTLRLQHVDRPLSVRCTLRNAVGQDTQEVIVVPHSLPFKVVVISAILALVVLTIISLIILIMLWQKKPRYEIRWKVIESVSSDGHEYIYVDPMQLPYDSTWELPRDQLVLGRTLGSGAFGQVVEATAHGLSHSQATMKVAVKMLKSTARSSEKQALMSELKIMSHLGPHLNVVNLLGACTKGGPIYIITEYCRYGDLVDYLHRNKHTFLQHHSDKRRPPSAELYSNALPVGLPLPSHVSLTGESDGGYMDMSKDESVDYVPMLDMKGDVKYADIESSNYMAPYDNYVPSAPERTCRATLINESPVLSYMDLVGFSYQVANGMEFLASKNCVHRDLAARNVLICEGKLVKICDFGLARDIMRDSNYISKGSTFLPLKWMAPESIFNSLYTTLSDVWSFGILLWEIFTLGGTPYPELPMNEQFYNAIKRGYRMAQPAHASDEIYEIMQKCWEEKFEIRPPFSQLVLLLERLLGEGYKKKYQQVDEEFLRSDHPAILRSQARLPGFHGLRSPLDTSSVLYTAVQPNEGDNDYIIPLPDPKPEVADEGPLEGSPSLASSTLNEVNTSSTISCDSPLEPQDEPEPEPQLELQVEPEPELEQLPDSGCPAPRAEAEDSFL
Procedure, shortened: (§2)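 Tyrosine kinase ELISA on plates precoated with poly(Glu,Tyr) 4:1 substrate. Reaction used 10 μM ATP in buffer (50 mM HEPES pH 7.4, 50 mM MgCl2, 0.5 mM MnCl2, 0.2 mM Na3VO4, 1 mM DTT) with compound in 1% DMSO. Purified kinase started the reaction, 60 min at 37 °C. Detection by anti-phosphotyrosine PY99 then HRP anti-mouse IgG with o-phenylenediamine/H2O2. Read at 490 nm; inhibition = [1 − A490/A490 control] × 100%.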

[5] = target: Mast/stem cell growth factor receptor Kit (Homo sapiens) (UniProt P10721); assay: Inhibition of c-Kit (unknown origin) at 100 uM incubated for 60 mins by ELISA relative to control; procedure, shortened: as §2
[6] = target: Platelet-derived growth factor receptor alpha (Homo sapiens) (UniProt P16234); assay: Inhibition of PDGFRalpha (unknown origin) at 100 uM incubated for 60 mins by ELISA relative to control; procedure, shortened: as §2
Platelet-derived growth factor receptor alpha (Homo sapiens), sequence (P16234 whole entry): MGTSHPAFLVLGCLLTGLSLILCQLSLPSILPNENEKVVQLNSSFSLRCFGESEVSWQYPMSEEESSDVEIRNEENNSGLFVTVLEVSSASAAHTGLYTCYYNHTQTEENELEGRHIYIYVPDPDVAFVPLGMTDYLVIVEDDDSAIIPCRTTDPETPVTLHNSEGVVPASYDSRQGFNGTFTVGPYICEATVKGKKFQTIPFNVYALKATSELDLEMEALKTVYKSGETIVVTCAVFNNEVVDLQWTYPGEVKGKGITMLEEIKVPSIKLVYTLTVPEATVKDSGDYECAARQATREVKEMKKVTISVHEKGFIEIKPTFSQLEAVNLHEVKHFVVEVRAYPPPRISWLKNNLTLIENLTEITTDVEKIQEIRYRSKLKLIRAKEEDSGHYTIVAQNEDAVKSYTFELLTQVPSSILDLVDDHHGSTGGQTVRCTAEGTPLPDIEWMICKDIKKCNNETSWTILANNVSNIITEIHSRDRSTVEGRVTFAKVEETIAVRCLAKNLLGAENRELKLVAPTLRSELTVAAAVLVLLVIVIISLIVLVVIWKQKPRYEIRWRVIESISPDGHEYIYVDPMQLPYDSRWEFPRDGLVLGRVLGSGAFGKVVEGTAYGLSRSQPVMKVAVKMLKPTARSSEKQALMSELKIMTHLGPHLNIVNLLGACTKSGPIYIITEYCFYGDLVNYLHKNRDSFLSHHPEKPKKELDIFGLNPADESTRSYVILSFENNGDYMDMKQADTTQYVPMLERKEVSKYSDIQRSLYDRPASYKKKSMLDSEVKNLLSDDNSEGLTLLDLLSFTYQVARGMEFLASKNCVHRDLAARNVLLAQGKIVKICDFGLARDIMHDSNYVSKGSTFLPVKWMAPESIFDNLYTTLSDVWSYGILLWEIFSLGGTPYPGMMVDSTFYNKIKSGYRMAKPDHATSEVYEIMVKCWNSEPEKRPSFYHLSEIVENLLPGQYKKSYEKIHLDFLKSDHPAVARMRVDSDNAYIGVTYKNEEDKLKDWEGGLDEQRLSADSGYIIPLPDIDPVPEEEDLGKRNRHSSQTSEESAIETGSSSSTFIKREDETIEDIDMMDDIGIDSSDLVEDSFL

[7] = target: Casein kinase 2 (Homo sapiens) (UniProt P67870+P68400+P19784+Q8NEV1); assay: Inhibition of CK2 (unknown origin) at 100 uM incubated for 60 mins by Millipore Kinase Profiler service relative to control
[8] = target: Vascular endothelial growth factor receptor 1 (Homo sapiens) (UniProt P17948); assay: Inhibition of Flt-1 (unknown origin) at 100 uM incubated for 60 mins by ELISA relative to control; procedure, shortened: as §2
Vascular endothelial growth factor receptor 1 (Homo sapiens), sequence (P17948 whole entry): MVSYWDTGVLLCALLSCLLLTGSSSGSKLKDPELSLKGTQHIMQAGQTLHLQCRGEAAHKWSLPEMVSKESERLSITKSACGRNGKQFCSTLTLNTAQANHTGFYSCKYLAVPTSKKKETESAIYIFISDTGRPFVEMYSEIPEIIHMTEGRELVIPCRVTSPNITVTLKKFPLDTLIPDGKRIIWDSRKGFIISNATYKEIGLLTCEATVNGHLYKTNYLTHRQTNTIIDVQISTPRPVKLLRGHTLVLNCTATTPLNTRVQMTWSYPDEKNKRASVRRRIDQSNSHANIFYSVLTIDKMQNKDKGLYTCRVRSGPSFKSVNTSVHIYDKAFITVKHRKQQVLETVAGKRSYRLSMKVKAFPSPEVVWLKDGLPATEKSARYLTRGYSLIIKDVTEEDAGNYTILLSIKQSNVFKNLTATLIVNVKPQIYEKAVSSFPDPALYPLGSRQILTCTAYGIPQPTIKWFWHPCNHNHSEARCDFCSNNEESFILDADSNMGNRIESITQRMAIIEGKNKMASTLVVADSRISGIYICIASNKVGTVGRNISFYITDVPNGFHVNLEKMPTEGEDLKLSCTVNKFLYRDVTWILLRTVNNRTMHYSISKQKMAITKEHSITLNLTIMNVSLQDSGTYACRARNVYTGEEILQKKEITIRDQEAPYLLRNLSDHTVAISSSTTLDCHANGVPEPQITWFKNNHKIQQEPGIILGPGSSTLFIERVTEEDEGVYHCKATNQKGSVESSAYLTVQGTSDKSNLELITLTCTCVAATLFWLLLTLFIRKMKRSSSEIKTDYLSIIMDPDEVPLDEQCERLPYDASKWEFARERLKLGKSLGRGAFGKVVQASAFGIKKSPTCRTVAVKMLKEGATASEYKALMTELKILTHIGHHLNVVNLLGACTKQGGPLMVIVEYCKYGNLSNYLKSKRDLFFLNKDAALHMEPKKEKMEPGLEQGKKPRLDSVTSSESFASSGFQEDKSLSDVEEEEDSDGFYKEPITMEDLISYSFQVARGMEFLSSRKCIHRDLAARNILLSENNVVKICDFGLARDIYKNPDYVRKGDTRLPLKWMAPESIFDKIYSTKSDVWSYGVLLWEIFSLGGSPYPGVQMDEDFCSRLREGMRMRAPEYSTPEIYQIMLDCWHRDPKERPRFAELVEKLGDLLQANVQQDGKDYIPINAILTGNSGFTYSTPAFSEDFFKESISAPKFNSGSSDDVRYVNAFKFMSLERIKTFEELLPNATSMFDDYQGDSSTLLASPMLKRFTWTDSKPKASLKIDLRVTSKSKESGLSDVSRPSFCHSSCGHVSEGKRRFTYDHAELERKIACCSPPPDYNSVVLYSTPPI

[9] = target: Proto-oncogene tyrosine-protein kinase receptor Ret (Homo sapiens) (UniProt P07949); assay: Inhibition of RET (unknown origin) at 100 uM incubated for 60 mins by ELISA relative to control; procedure, shortened: as §2
[10] = target: Fibroblast growth factor receptor 1 (Homo sapiens) (UniProt P11362); assay: Inhibition of FGFR1 (unknown origin) at 100 uM incubated for 60 mins by ELISA relative to control; procedure, shortened: as §2
Homo sapiens = organism: Homo sapiens; assay: Inhibition of PKA (unknown origin) at 100 uM incubated for 60 mins by Millipore Kinase Profiler service relative to control
[11] = target: Vascular endothelial growth factor receptor 2 (Homo sapiens) (UniProt P35968); assay: Inhibition of KDR (unknown origin) at 100 uM incubated for 60 mins by ELISA relative to control; procedure, shortened: as §2
[12] = target: Receptor tyrosine-protein kinase erbB-4 (Homo sapiens) (UniProt Q15303); assay: Inhibition of ERBB4 (unknown origin) at 100 uM incubated for 60 min by ELISA relative to control; procedure, shortened: as §2
[13] = Cytotoxicity against HUVEC assessed as cell viability at 0 to 50 uM incubated for 24 hrs by CCK-8 assay relative to control; type: cell-based; conditions: human, dose 0-50 µM, read-out: Activity
Procedure, shortened: (§3)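 HUVEC and LO2 normal cells were cultured in RPMI-1640 or DMEM with 10% FBS at 37 °C, 5% CO2, and seeded at 3 × 10^4 cells/well. They were exposed for 24 h to graded concentrations. CCK-8 incubation was 3 h at 37 °C, with A450 read and viability expressed versus untreated control. Three independent experiments, mean ± SEM.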

[14] = Cytotoxicity against human L02 cells assessed as cell viability at 0 to 50 uM incubated for 24 hrs by CCK-8 assay relative to control; type: cell-based; conditions: dose 0-50 µM, read-out: Activity; procedure, shortened: as §3
NB4-DR1 = assay: Antiproliferative activity against human NB4-DR1 cells assessed as reduction in cell viability incubated for 24 hrs by CCK-8 assay; type: functional, cell-based; conditions: NB4-DR1, 24 h; procedure, shortened: as §1
[15] = target: T1, Glycogen synthase kinase-3 beta; assay: Irreversible inhibition of recombinant human GSK-3beta preincubated for upto 10 mins by double reciprocal plot analysis; conditions: time min <=10, TDE = time-dependent effect
Procedure, shortened: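 Irreversibility tested in the Kinase-Glo GSK-3β assay. Inhibitor at 6.25 and 12.5 μM was preincubated with enzyme for 0, 5 or 10 min. Each point is the mean of two separate experiments done in triplicate.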
Target sequence in this assay (P49841 whole entry, looked up): as the sequence (P49841 whole entry) above

[16] = target: T1, Glycogen synthase kinase-3 beta; assay: Non-competitive inhibition of recombinant human GSK-3beta at 2 to 4 uM using varying concentration of GS-2 as substrate incubated for 10 mins in presence of ATP by double reciprocal plot analysis; conditions: dose 2-4 µM
Target sequence in this assay (P49841 whole entry, looked up): as the sequence (P49841 whole entry) above

[17] = Thiol reactivity of compound with mercaptoethanol measured after 24 hrs by 1H-NMR analysis; type: physicochemical
[18] = target: T1, Glycogen synthase kinase-3 beta; assay: Non-competitive inhibition of recombinant human GSK-3beta using GS-2 peptide as substrate at 2 to 4 uM incubated for 10 mins in presence of varying levels of ATP by double reciprocal plot analysis; conditions: dose 2-4 µM
Target sequence in this assay (P49841 whole entry, looked up): as the sequence (P49841 whole entry) above

| SMILES | pIC50 [1] | inhibition [2] | pIC50 (Raji) | pIC50 (MOLT-4) | pIC50 (HL-60) | pIC50 (NB-4) | other results |
| --- | --- | --- | --- | --- | --- | --- | --- |
| C=CC(=O)N1C(=O)CC(c2ccc([N+](=O)[O-])cc2)Sc2ccccc21 (stereo not drawn) | 5.12 | 50.7% | 4.46 | 4.04 | 3.97 | 4.42 | – |
| CCC(=O)N1C(=O)CC(c2cccs2)Sc2ccccc21 (stereo not drawn) | < 4.00 | – | – | – | – | – | – |
| C=CC(=O)N1C(=O)CC(c2ccccc2Cl)Sc2ccccc21 (stereo not drawn) | 5.60 | 61.8% | 4.30 | 4.10 | 4.04 | 4.47 | – |
| C=CC(=O)N1C(=O)CC(c2ccc(N3CCOCC3)cc2)Sc2ccccc21 (stereo not drawn) | 4.82 | – | 4.25 | 4.19 | 4.01 | 4.37 | – |
| Cc1ccc(C(=O)Nc2ccc(CN3CCN(C)CC3)c(C(F)(F)F)c2)cc1C#Cc1cnc2cccnn12 | – | – | – | – | – | – | pIC50 [3]: 9.15 |
| C=CC(=O)N1C(=O)CC(c2cccc(Cl)c2)Sc2ccccc21 (stereo not drawn) | 5.40 | – | 4.33 | 4.11 | 4.03 | 4.50 | – |
| C=CC(=O)N1C(=O)CC(c2ccc(OC)cc2)Sc2ccccc21 (stereo not drawn) | 5.21 | – | 4.36 | 4.08 | 4.04 | 4.48 | – |
| C=CC(=O)Nc1ccc(C2CC(=O)Nc3ccccc3S2)cc1 (stereo not drawn) | < 4.00 | – | – | – | – | – | – |
| C=CC(=O)N1C(=O)CC(c2ccc(C)cc2)Sc2ccccc21 (stereo not drawn) | 5.32 | 30% | 4.12 | 4.06 | 4.03 | 4.43 | – |
| C=CC(=O)N1C(=O)CC(c2ccc(-c3ccccc3)cc2)Sc2ccccc21 (stereo not drawn) | 5.24 | 13.4% | 4.25 | 4.01 | 3.93 | 4.24 | – |
| C=CC(=O)NCCN1C(=O)CC(c2ccccc2)Sc2ccccc21 (stereo not drawn) | < 4.00 | – | – | – | – | – | – |
| C=CC(=O)N1C(=O)CCSc2ccccc21 | 4.77 | – | 3.24 | 3.25 | 4.35 | 4.65 | – |
| C=CC(=O)N1C(=O)CC(c2cccs2)Sc2ccccc21 (stereo not drawn) | 5.31 | – | 3.18 | 3.25 | 3.16 | 3.12 | inhibition [4]: 7.8%; inhibition [5]: 26.3%; inhibition [6]: 0%; inhibition [7]: 0%; inhibition [8]: 0%; inhibition [9]: 0%; inhibition [10]: 18.8%; inhibition (Homo sapiens): 22%; inhibition [11]: 3.1%; inhibition [12]: 0% |
| C=CC(=O)N1C(=O)CC(C)Sc2ccccc21 (stereo not drawn) | 4.70 | – | 3.08 | 3.14 | 3.70 | 3.64 | – |
| C=CC(=O)N1C(=O)CC(c2ccc(Cl)cc2)Sc2ccccc21 (stereo not drawn) | 5.17 | 46.7% | 4.74 | 4.08 | 4.02 | 4.65 | viability at 24 h, up to 50 µM [13]: > 80%; inhibition [4]: 0%; inhibition [5]: 14%; inhibition [6]: 11.1%; inhibition [7]: 8%; inhibition [8]: 7.4%; inhibition [9]: 73.9%; inhibition [10]: 88.3%; inhibition (Homo sapiens): 7%; viability at 24 h, up to 50 µM [14]: > 80%; pIC50 (NB4-DR1): 4.32; inhibition [11]: 0%; inhibition [12]: 0% |
| C=CC(=O)N1C(=O)CC(c2ccc(C(F)(F)F)cc2)Sc2ccccc21 (stereo not drawn) | 4.82 | 20% | 4.32 | 4.12 | 3.97 | 4.41 | – |
| C=CC(=O)N1C(=O)CC(c2ccc(Br)cc2)Sc2ccccc21 (stereo not drawn) | 5.19 | 33.4% | 4.29 | 3.97 | 3.90 | 4.23 | – |
| C=CC(=O)N1C(=O)CC(c2ccccc2C(F)(F)F)Sc2ccccc21 (stereo not drawn) | 5.55 | 32% | 4.30 | 4.07 | 4.02 | 4.45 | – |
| [Cl-].[Li+] [CHLOROLITHIUM] | – | – | – | – | – | 2.27 | pIC50 (NB4-DR1): 1.37 |
| C=CC(=O)N1C(=O)CC(c2ccc(C(=O)OC)cc2)Sc2ccccc21 (stereo not drawn) | 5.22 | – | 4.05 | 4.10 | 3.99 | 4.61 | viability at 24 h, up to 50 µM [13]: > 80%; viability at 24 h, up to 50 µM [14]: > 80%; pIC50 (NB4-DR1): 4.03 |
| C=CC(=O)N1C(=O)CC(c2ccccc2)Sc2ccccc21 (stereo not drawn) | 5.18 | – | 4.13 | 4.07 | 4.01 | 4.45 | inhibition [15]: Tde; inhibition [4]: 2.7%; inhibition [5]: 26.9%; inhibition [16]: Active; inhibition [6]: 6.5%; inhibition [8]: 1.7%; inhibition [9]: 0%; inhibition [10]: 0%; Drug metabolism [17]: Metabolite_Detected; inhibition [11]: 0%; inhibition [18]: Active; inhibition [12]: 0% |
| C=CC(=O)N1C(=O)CC(c2ccc(C#N)cc2)Sc2ccccc21 (stereo not drawn) | 5.21 | 92.9% | 4.07 | 4.05 | 3.94 | 4.21 | – |
